48 compounds from ChEMBL document CHEMBL1149691, “Identification of a novel class of selective Tpl2 kinase inhibitors: 4-Alkylamino-[1,7]naphthyridine-3-carbonitriles” (Bioorg Med Chem, 2007) can be followed below.

As usually defined, the pIC50 is −log10 of the IC50, conventionally taken in molar units. What is called IC50 is the concentration that inhibits the measured activity by half. A low value points to greater potency in that assay. A word on the clearance: it is the volume of plasma or blood freed of the substance per unit of time. Read a high clearance as a high capacity for elimination. One may read the inhibition in vivo as the drop in the measured response relative to a control, in per cent. In general, bioavailability refers to the share of a dose that reaches the circulation, judged against a reference dose that is usually intravenous. Lower therefore signals poor availability.

pIC50: −log10 of the molar value. Calls of active or inactive are those of the source. No cut-off for these calls is given here.

A short description of data set [1]: Inhibition of Tpl2 kinase assessed as MEK phosphorylation by ELISA. Further details: species or system Homo sapiens. Summed up:
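Tpl2 (0.4 nM) incubated with 35 nM GST-MEK1 substrate and 50 µM ATP in pH 7.2 Mops buffer with MgCl2, DTT, β-glycerophosphate, EGTA and orthovanadate, 1 h at 30 °C, 1% DMSO final; stopped with EDTA. GST-MEK1 captured on anti-GST plates, phospho-Ser217/221 detected by anti-phospho-MEK1 and Eu-labelled secondary (DELFIA); IC50 by curve fitting.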
(ELISA stands for enzyme-linked immunosorbent assay.)

The test system of the next data set is Blood. Briefly: Inhibition of LPS-induced TNFalpha production in human blood. The format is functional, tissue-based. In a few lines: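 Heparinized blood from healthy male volunteers diluted 1–5 in RPMI/3% FCS at 37 °C; compounds (in DMSO, 1.0% final) added 30 min before LPS at 10 ng/mL, ~3 h incubation. Plasma TNF-α measured by ELISA or electrochemiluminescence.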

The next data set deals with Monocyte. Briefly: Inhibition of LPS-induced TNFalpha production in human monocytes. The format is functional, cell-based. Summed up:
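Monocytes enriched from buffy coat by antibody-cocktail negative selection and two Histopaque-1077 separations, plated at 800,000 cells/well in RPMI/0.5% FBS at 37 °C/5% CO2. Compounds in DMSO added 30 min before LPS at 10 ng/mL, ~3 h incubation; supernatant TNF-α by ELISA or electrochemiluminescence.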

The target of another data set is Protein kinase C (PKC). The experiment in a line: Inhibition of PKC. Further details: species or system Homo sapiens.
Data set [2] is described as follows: Inhibition of S6 kinase. Also noted: species or system Homo sapiens.
Data set [3] has as its target T1, MAP kinase p38 (Homo sapiens, UniProt O15264+Q15759+Q16539+P53778). Briefly: Inhibition of p38 kinase. In kind it is protein assay.
The species entered for a further data set is Homo sapiens. Briefly: Inhibition of CAMK2 at 40 uM.
The target of data set [4] is T1, MAP kinase p38. The experiment in a line: Inhibition of P-p38 kinase in human monocytes. The format is cell-based.
Data set [5] can be described thus: Clearance in Sprague-Dawley rat. In kind it is ADME, organism-based. The following applies: in vivo.
The target of data set [6] is T2, Proto-oncogene tyrosine-protein kinase Src (Homo sapiens, UniProt P12931). The experiment in a line: Inhibition of Src kinase at 40 uM.
T2 sequence (P12931 2-536 limits assumed): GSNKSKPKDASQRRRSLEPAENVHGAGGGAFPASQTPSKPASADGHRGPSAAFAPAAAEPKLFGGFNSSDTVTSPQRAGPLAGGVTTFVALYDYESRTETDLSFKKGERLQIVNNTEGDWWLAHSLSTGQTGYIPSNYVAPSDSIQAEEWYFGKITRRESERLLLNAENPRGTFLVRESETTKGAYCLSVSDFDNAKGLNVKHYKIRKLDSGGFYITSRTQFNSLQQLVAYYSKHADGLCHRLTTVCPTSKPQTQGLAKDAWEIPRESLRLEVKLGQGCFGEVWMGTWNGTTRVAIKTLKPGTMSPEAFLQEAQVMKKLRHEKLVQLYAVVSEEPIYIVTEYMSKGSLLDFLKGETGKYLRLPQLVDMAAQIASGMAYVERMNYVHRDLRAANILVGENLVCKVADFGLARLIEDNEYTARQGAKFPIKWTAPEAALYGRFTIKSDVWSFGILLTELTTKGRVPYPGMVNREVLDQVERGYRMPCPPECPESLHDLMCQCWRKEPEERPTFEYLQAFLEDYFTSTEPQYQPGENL
Data set [7] can be described thus: Inhibition of MEK. Further details: species or system Homo sapiens.
For data set [8], the system named is Mus musculus. Briefly: Inhibition of LPS-induced TNFalpha production in C57B1/6 mouse at 25 mg/kg, ip. In kind it is functional. The following applies: C57B1/6, ip, route intraperitoneal. In a few lines: (§1)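 Female C57Bl/6 mice, 8–10 weeks old; compound (10 or 25 mg/kg) or vehicle given ip, then 1 h later LPS plus D-galactosamine in PBS ip (2 and […] final). Mice euthanized with CO2 1.5 h after challenge and bled by cardiac puncture; serum TNF-α compared with vehicle.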

The nature of data set [9]: Inhibition of PKA. Further details: species or system Homo sapiens.
Data set [10] is described as follows: Bioavailability in Sprague-Dawley rat. The format is ADME, organism-based. The following applies: in vivo.
The target of data set [11] is MAP kinase-activated protein kinase 2 (Homo sapiens) (UniProt P49137). The experiment in a line: Inhibition of MK2 at 40 uM.
MAP kinase-activated protein kinase 2 (Homo sapiens), sequence (P49137 whole entry, looked up): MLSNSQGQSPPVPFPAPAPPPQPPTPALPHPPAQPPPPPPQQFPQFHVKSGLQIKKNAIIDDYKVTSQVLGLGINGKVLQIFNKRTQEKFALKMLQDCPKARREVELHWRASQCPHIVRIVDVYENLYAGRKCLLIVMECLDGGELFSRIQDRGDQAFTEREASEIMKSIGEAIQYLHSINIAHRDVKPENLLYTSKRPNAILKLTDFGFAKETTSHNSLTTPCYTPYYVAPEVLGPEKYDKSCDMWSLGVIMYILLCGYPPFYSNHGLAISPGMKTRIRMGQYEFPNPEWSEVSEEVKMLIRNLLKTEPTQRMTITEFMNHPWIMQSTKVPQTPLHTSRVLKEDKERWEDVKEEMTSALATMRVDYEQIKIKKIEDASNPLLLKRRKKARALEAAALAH
In data set [12] the target is T1, MAP kinase p38. Briefly: Inhibition of P-p38 kinase in human monocytes at 40 uM. In kind it is cell-based.
Data set [13] concerns Mus musculus. Briefly: Inhibition of LPS-induced TNFalpha production in C57B1/6 mouse at 10 mg/kg, ip. In kind it is functional. To be noted: C57B1/6, ip, route intraperitoneal. In a few lines:
as §1

Data set [14] deals with Epidermal growth factor receptor (Homo sapiens, UniProt P00533). The experiment in a line: Inhibition of EGFR kinase autophosphorylation in A431 cells.
Epidermal growth factor receptor, sequence (P00533 whole entry): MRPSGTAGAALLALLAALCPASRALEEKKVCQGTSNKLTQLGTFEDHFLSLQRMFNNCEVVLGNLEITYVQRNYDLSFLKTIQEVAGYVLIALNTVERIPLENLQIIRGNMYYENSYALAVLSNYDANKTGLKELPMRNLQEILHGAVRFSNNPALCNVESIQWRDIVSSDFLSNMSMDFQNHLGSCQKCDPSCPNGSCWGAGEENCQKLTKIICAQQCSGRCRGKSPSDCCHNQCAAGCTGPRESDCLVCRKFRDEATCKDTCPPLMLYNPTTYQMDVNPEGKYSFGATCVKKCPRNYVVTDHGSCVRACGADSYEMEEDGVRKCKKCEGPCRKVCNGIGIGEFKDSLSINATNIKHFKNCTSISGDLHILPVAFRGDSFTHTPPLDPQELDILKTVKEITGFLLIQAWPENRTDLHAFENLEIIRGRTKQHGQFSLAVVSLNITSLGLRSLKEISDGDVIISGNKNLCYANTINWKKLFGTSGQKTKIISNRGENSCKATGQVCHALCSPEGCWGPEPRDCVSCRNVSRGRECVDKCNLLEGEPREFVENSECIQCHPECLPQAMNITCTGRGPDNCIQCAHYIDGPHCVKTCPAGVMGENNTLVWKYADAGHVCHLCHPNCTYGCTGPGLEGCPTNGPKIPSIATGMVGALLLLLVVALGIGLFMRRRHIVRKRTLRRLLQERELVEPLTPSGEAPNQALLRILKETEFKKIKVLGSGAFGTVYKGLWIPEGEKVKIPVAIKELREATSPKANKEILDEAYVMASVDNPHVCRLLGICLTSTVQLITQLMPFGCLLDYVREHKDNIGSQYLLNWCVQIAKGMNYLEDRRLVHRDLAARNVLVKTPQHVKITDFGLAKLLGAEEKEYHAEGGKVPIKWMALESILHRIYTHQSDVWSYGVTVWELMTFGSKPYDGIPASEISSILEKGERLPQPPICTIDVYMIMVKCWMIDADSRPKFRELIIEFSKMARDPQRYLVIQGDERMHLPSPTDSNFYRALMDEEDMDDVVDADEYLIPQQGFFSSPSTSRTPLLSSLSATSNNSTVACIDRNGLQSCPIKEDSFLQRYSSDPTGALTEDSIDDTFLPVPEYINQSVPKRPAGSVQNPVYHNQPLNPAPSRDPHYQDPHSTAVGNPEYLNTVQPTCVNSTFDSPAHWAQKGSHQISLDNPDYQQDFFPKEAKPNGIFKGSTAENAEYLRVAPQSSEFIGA
For data set [15], the target named is T2, Proto-oncogene tyrosine-protein kinase Src. The experiment in a line: Inhibition of Src kinase.

Consider `C[C@@H](Nc1cc2c(Nc3ccc(F)c(Cl)c3)c(C#N)cnc2cn1)c1ccccc1`, for which the pIC50 in data set [1] was 7.30.
On the same count and under the same terms, in the case of `N#Cc1cnc2cnc(NCCN3CCOCC3)cc2c1Nc1ccc(F)cc1` it was 4.97; in that of `Cn1ccnc1CNc1ccc2ncc(C#N)c(NC(C)(C)C)c2c1`, 5.52.
In the case of `N#Cc1cnc2cnc(NCc3cccnc3)cc2c1Nc1ccc(F)c(Cl)c1`, the pIC50 in [1] was 7.30; in the data set with Blood, less than 4.70; with Monocyte it was 5.96.
Take `N#Cc1cnc2cnc(NC3CCCC3)cc2c1Nc1ccc(F)c(Cl)c1`: the pIC50 in data set [1] is 5.12.
On to `N#Cc1cnc2cnc(NCCN3CCOCC3)cc2c1Nc1cccc(C(=O)O)c1`, for which the pIC50 in [1] was less than 5.00.
Still for that read-out and setting: in the case of `N#Cc1cnc2cnc(NCCN3CCOCC3)cc2c1Nc1cccc(I)c1` it was 5.15.
For the compound `N#Cc1cnc2ccc(NCc3c[nH]cn3)cc2c1Nc1ccc(F)c(Cl)c1`, the IC50 is greater than 10000 nM at Protein kinase C (PKC), 30000 nM at MAP kinase p38 [3] and 2110 nM on MAP kinase p38 [4]. Besides, the pIC50 was less than 5.00 in data set [2], 5.62 in [7], 6.22 in the data set with Monocyte and 5.23 in [9]. For the same compound, the outcome (in the data set filed under Homo sapiens; in [6]; in [11]) was inactive. Besides, the clearance in [5] was 97 mL/min/kg. This compound also had an inhibition in vivo at 25 mg/kg in the data set with Mus musculus [8] of 71%. Further, the bioavailability in data set [10] turned out to be 1%.
On Protein kinase C (PKC), `N#Cc1cnc2cnc(NCc3cccnc3)cc2c1NC1CCCCCC1` registered an IC50 greater than 40000 nM. In addition, the pIC50 in [2] was less than 4.40; in [1], 6.80; in the data set with Blood it was 5.35; in data set [7], less than 4.40; in the data set with Monocyte, 6.30; in data set [14], less than 4.70. For the same compound, the values for the pIC50 in data set [15] and in [9] were 4.42 and less than 4.40, respectively. Further, the outcome (in the data set listed under Homo sapiens; at MAP kinase p38 [12]; in [11]) was inactive. The compound also yielded a clearance in data set [5] of 30 mL/min/kg. This compound also came in with an inhibition in vivo at 10 mg/kg in the data set with Mus musculus [13] of 86%. In [10], the bioavailability was determined as 14%.
On to `C#CC(C)(C)Nc1c(C#N)cnc2cnc(NCc3cccnc3)cc12`, for which the pIC50 was 6.57 in [1] and 5.70 in the data set on Monocyte. Also, in the data set with Blood, the outcome was inactive.
For `N#Cc1cnc2ccc(NCc3cccnc3)cc2c1NC1CCCC1`, the pIC50 in data set [1] was 5.62.
Turning to `N#Cc1cnc2ccc(NCCN3CCOCC3)cc2c1NC1CCCC1`, the pIC50 in data set [1] was 4.71.
In the case of `N#Cc1cccc(CNc2ccc3ncc(C#N)c(NC4CCCC4)c3c2)c1`, in data set [1], the pIC50 is 5.66.
In the case of `C[C@H](Nc1cc2c(NC3CCCCCC3)c(C#N)cnc2cn1)c1ccccc1`, in [1], the pIC50 was 6.04.
Turning to `CS(=O)(=O)Nc1cccc(Nc2c(C#N)cnc3cnc(NCCN4CCOCC4)cc23)c1`, in data set [1], the pIC50 is less than 5.00.
Take `N#Cc1cnc2cnc(NCc3cccnc3)cc2c1NC1CCCCC1`: the pIC50 in data set [1] was 6.33; with Blood, 5.33; in the data set on Monocyte, 6.30; in [14] it was less than 4.40.
For the compound `N#Cc1cnc2ccc(NCc3cccc[n+]3[O-])cc2c1NC1CCCC1`, in [1], the pIC50 is 5.89.
Same read-out and setting: in the case of `N#Cc1cnc2ccc(NCCN3CCOCC3)cc2c1Nc1ccc(F)c(Cl)c1` it was 6.00.
With `CC(C)(C)Nc1c(C#N)cnc2ccc(NCc3cccc(S(C)(=O)=O)c3)cc12`, in data set [1], the pIC50 was 5.54.
`N#Cc1cnc2ccc(NCc3cccnc3)cc2c1Nc1ccc(F)c(Cl)c1`: the pIC50 in [1] was 7.74.
Regarding `N#Cc1cnc2cnc(NCCN3CCOCC3)cc2c1Nc1cccc(Oc2ccccc2)c1`, the pIC50 in data set [1] is 4.94.
Turning to `N#Cc1cnc2cnc(NCCN3CCOCC3)cc2c1Nc1ccc(Oc2ccccc2)cc1`, the pIC50 in [1] is 6.42.
Still for that read-out and setting: then `N#Cc1cnc2ccc(NCc3ccccc3)cc2c1NC1CCCC1`, with 4.68; and `C[C@H](Nc1cc2c(N(C)C3CCCCCC3)c(C#N)cnc2cn1)c1ccccc1`, with less than 4.40; and `CC(C)(C)Nc1c(C#N)cnc2ccc(NCc3ccc(S(N)(=O)=O)cc3)cc12`, with 5.14.
For `CC(C)(C)Nc1c(C#N)cnc2cnc(NCc3cccnc3)cc12`, the pIC50 in [1] is 6.20; with Blood, 5.38; in the data set with Monocyte, 6.22; in data set [14], less than 4.40. Further, the clearance in [5] was found to be 50 mL/min/kg.
As to `CCC(C)(C)Nc1c(C#N)cnc2cnc(NCc3cccnc3)cc12`, the pIC50 in data set [1] is 6.44; in the data set with Blood, 5.35; with Monocyte, 6.10; in data set [14], less than 4.40.
As to `N#Cc1cnc2cnc(NCCN3CCOCC3)cc2c1Nc1cccc(C(N)=O)c1`, the pIC50 in data set [1] is less than 5.00.
Turning to `N#Cc1cnc2cnc(NCc3cccnc3)cc2c1NC1CCCC1`, the negative-log IC50 (pIC50) in [1] was 6.49; with Blood, 5.11; with Monocyte, 6.22; in data set [14] it was less than 4.40. In data set [5], the clearance came to 28 mL/min/kg.
As to `CC(C)(C)Nc1cc2c(Nc3ccc(F)c(Cl)c3)c(C#N)cnc2cn1`, the pIC50 in [1] is less than 4.40.
As for `N#Cc1cnc2cnc(Nc3ccc(F)c(Cl)c3)cc2c1NC1CCCC1`, the pIC50 in data set [1] is 5.10.
Turning to `CC(C)(C)Nc1c(C#N)cnc2ccc(NCc3cccc[n+]3[O-])cc12`, the pIC50 in data set [1] is 5.89.
With `N#Cc1cnc2cnc(NC3CCCCCC3)cc2c1Nc1ccc(F)c(Cl)c1`, the pIC50 in data set [1] is 5.28.
Turning to `N#Cc1cnc2cnc(NCCN3CCOCC3)cc2c1Nc1ccc(F)c(F)c1`, in data set [1], the pIC50 is 5.44.
Same read-out and setting: then `N#Cc1cnc2ccc(NCc3cccnc3)cc2c1NC1CCCCCC1`, with 5.59; and `N#Cc1cnc2ccc(NCc3ccc(S(N)(=O)=O)cc3)cc2c1NC1CCCC1`, with 5.14.
On the same count and under the same terms, then `CC(C)(C)Nc1c(C#N)cnc2ccc(NCc3ccn[nH]3)cc12`, with 5.80.
Take `N#Cc1cnc2ccc(NCCN3CCOCC3)cc2c1Nc1ccc(Oc2ccccc2)cc1`: the pIC50 in data set [1] is 6.60.
As to `N#Cc1cnc2ccc(NCc3ccn[nH]3)cc2c1NC1CCCC1`, the pIC50 in data set [1] was 5.80.
On to `CS(=O)(=O)c1cccc(CNc2ccc3ncc(C#N)c(NC4CCCC4)c3c2)c1`, for which the pIC50 in data set [1] is 5.54.
Regarding `N#Cc1ccccc1CNc1ccc2ncc(C#N)c(NC3CCCC3)c2c1`, in data set [1], the pIC50 was 5.77.
Still for that read-out and setting: in the case of `N#Cc1cnc2cnc(NCCN3CCOCC3)cc2c1Nc1ccc([N+](=O)[O-])cc1` it was 5.15.
Regarding `N#Cc1cnc2cnc(NCc3cccnc3)cc2c1NC1CC1`, the pIC50 is 5.55 in data set [1] and less than 4.40 in data set [14].
Regarding `N#Cc1cnc2cnc(NCc3cccnc3)cc2c1Nc1ccccc1`, the pIC50 in [1] was 6.40; in the data set with Blood it was 4.70; with Monocyte, 5.96; in data set [14], greater than 5.30.
On to `N#Cc1cnc2cnc(NCCN3CCOCC3)cc2c1Nc1ccc(Nc2ccccc2)cc1`, for which, in data set [1], the pIC50 is 5.12.
Still for that read-out and setting: in the case of `Cn1ccnc1CNc1ccc2ncc(C#N)c(NC3CCCC3)c2c1` it was 5.52; in that of `CC(C)(C)Nc1c(C#N)cnc2ccc(NCc3cccc(C#N)c3)cc12`, 5.77.
Same read-out and setting: then `N#Cc1cnc2cnc(NCc3cccnc3)cc2c1NC1CCNCC1`, with less than 4.40.
